Reference: ChEMBL document CHEMBL4706641, “Novel Carboline Fungal Histone Deacetylase (HDAC) Inhibitors for Combinational Treatment of Azole-Resistant Candidiasis” (J Med Chem, 2021)
Values after ≈ are worked out from the molar mass of the structure shown. Active and inactive are the calls of the source.

Key:
Candida albicans [1] = assay: Synergistic antifungal activity against Candida albicans 0304103 incubated for 48 hrs in presence of fluconazole by microdilution assay; assay type: functional
How it was run: (§1)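 Checkerboard broth microdilution per CLSI M27-A3 (modified), clinical Candida isolates. Exponential cells in RPMI 1640 (MOPS-buffered) at 10³ cells/mL; fluconazole 0.25–64 μg/mL crossed with test compound 2–64 μg/mL (final). 48 h at 35 °C; OD630 read with background subtracted. MIC80 = 80% growth inhibition; FICI ≤0.5 synergy, >4 antagonism.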

Candida albicans [2] = assay: microbe, parasite or virus in culture; assay type: functional, 0304103
Candida albicans [3] = assay: Antifungal activity against Candida albicans 0304103 incubated for 48 hrs by microdilution assay; assay type: functional; how it was run: as §1
Candida albicans [4] = assay: Synergistic antifungal activity against Candida albicans 0304103 assessed as potentiation of fluconazole antifungal activity by measuring FICI incubated for 48 hrs in presence of fluconazole by checkerboard microdilution assay; assay type: functional; how it was run: as §1
Candida albicans [5] = assay: Synergistic antifungal activity against azole-resistant Candida albicans assessed as potentiation of VRC antifungal activity by measuring VRC incubated for 48 hrs in presence of fluconazole by checkerboard microdilution assay; assay type: functional
Candida albicans [6] = assay: Synergistic antifungal activity against azole-resistant Candida albicans assessed as potentiation of ITC antifungal activity by measuring ITC incubated for 48 hrs in presence of fluconazole by checkerboard microdilution assay; assay type: functional
Candida albicans [7] = assay: Antifungal activity against Candida albicans 9172 incubated for 48 hrs by microdilution assay; assay type: functional; how it was run: as §1
Candida albicans [8] = assay: Synergistic antifungal activity against Candida albicans 9172 assessed as fluconazole MIC incubated for 48 hrs in presence of fluconazole by microdilution assay (reference value: fluconazole alone MIC = >[…] ug/ml); assay type: functional
Candida albicans [9] = assay: Antifungal activity against Candida albicans 9884 incubated for 48 hrs by microdilution assay; assay type: functional; how it was run: as §1
Pichia kudriavzevii [10] = assay: Synergistic antifungal activity against Candida krusei 10153 assessed as fluconazole MIC incubated for 48 hrs in presence of fluconazole by microdilution assay (reference value: fluconazole alone MIC = […] ug/ml); assay type: functional
Candida albicans [11] = assay: Antifungal activity against Candida albicans 4108 incubated for 48 hrs by microdilution assay; assay type: functional; how it was run: as §1
Candida albicans [12] = assay: Synergistic antifungal activity against Candida albicans 4108 assessed as fluconazole MIC incubated for 48 hrs in presence of fluconazole by microdilution assay (reference value: fluconazole alone MIC = >[…] ug/ml); assay type: functional
Candida albicans [13] = assay: Synergistic antifungal activity against Candida albicans 9884 assessed as fluconazole MIC incubated for 48 hrs in presence of fluconazole by microdilution assay (reference value: fluconazole alone MIC = >[…] ug/ml); assay type: functional
Candida albicans [14] = assay: Antifungal activity against Candida albicans 10061 incubated for 48 hrs by microdilution assay; assay type: functional; how it was run: as §1
Candida albicans [15] = assay: Synergistic antifungal activity against Candida albicans 10061 assessed as fluconazole MIC incubated for 48 hrs in presence of fluconazole by microdilution assay (reference value: fluconazole alone MIC = >[…] ug/ml); assay type: functional
Candida albicans [16] = assay: Synergistic antifungal activity against Candida albicans 4108 incubated for 48 hrs in presence of fluconazole by microdilution assay; assay type: functional; how it was run: as §1
Candida albicans [17] = assay: Synergistic antifungal activity against Candida albicans 10061 incubated for 48 hrs in presence of fluconazole by microdilution assay; assay type: functional; how it was run: as §1
Pichia kudriavzevii [18] = assay: Antifungal activity against Candida krusei 10153 incubated for 48 hrs by microdilution assay; assay type: functional; how it was run: as §1
Pichia kudriavzevii [19] = assay: Synergistic antifungal activity against Candida krusei 10153 incubated for 48 hrs in presence of fluconazole by microdilution assay; assay type: functional; how it was run: as §1
Candida albicans [20] = assay: Synergistic antifungal activity against Candida albicans 9172 incubated for 48 hrs in presence of fluconazole by microdilution assay; assay type: functional; how it was run: as §1
Candida albicans [21] = assay: Synergistic antifungal activity against Candida albicans 9884 incubated for 48 hrs in presence of fluconazole by microdilution assay; assay type: functional; how it was run: as §1
Cryptococcus neoformans = assay: Antifungal activity against Cryptococcus neoformans; assay type: functional
Candida albicans [22] = assay: Induction of morphological changes in Candida albicans assessed as reduction in morphological conversion from yeast to hypha forms at 32 ug/ml incubated for 3 hrs by inverse fluorescence microscopy; assay type: functional, organism-based; conditions: dose 32.0 µg/ml
How it was run: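 Exponential-phase C. albicans were suspended in Spider medium ([…], 2% NaHCO₃, […]) at 2 × 10⁶ cells/mL. Drugs were added alone or combined, with DMSO as control. After 3 h at 37 °C, cells were imaged by inverted fluorescence microscopy. Three independent experiments were run.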

Candida albicans [23] = assay: Antifungal activity against Candida albicans 0304103 at 64 ug/ml incubated for 48 hrs by microdilution assay; assay type: functional, organism-based; conditions: dose 64.0 µg/ml
How it was run: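 Checkerboard microdilution adapted from CLSI M27-A3. Exponential-phase cells resuspended at 10³ cells/mL in RPMI 1640 buffered with 0.165 M MOPS. Final concentrations were fluconazole 0.25–64 μg/mL and test compound 2–64 μg/mL. Plates were held 48 h at 35 °C and read at OD630 with background subtracted. MIC80 was used, and the FICI cut-offs were synergy ≤0.5 and antagonism >4.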

Candida albicans [24] = assay: (§2) Antifungal activity against Candida albicans 0304103 infected in ICR mouse model of candidiasis assessed as reduction in morphological changes of budded-to-hyphal transition at 1 mg/kg, ip dosed 24 hrs post infection and measured after 5 days by H and E staining based microscopical analysis; assay type: functional, organism-based; conditions: time 5.0 day
Candida albicans [25] = assay: Antifungal activity against Candida albicans 0304103 infected in ICR mouse model of candidiasis assessed as reduction in kidney fungal burden at 1 mg/kg, ip dosed 24 hrs post infection and measured after 5 days; assay type: functional, organism-based; conditions: time 5.0 day
Candida albicans [26] = assay: Effect on CDR2 mRNA expression in Candida albicans 0304103 at 32 ug/ml incubated for 24 hrs by RT-PCR analysis; assay type: functional; conditions: dose 32.0 µg/ml
How it was run: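 C. albicans 0304103 was started at 1 × 10⁶ cells/mL and treated with DMSO control, fluconazole 32 μg/mL, test compound 32 μg/mL, or both. Cultures were held in YEPD at 35 °C for 24 h, then total RNA was extracted and reverse-transcribed. Real-time PCR ran 40 cycles. Fold change was calculated by 2^−ΔΔCt against ACT1.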

Candida albicans [27] = assay: as §2, with “fungal invasion by measuring clusters” for “morphological changes”, “fungal infiltration in renal pelvis” for “budded-to-hyphal transition”; assay type: functional, organism-based; conditions: time 5.0 day
Candida albicans [28] = assay: Inhibition of biofilm formation in Candida albicans 0304103 at 2 to 32 ug/ml incubated for 24 hrs by XTT reduction assay; assay type: functional, organism-based; conditions: dose 2-32 µg/ml
How it was run: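 C. albicans 0304103 at 1.0 × 10⁶ CFU/mL in RPMI 1640 was allowed to adhere for 90 min at 37 °C, then washed with PBS. Fresh medium was added with fluconazole 2–32 μg/mL and/or test compound 0.12–64 μg/mL, followed by 24 h at 37 °C. Biofilm was measured semiquantitatively by XTT reduction at OD490. Three independent experiments were run.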

[29] = Candida albicans, 0304103, time 48 hrs, read-out: MIC80
[30] = Candida albicans, 0304103, read-out: MIC80

SMILES	MIC80 (Candida albicans [1]) [µg/mL]	MIC80 (Candida albicans [2]; [29]) [µg/mL]	MIC80 (Candida albicans [3]; [30]) [µg/mL]	fractional inhibitory concentration index (FICI) (Candida albicans [4])	fractional inhibitory concentration index (FICI) (Candida albicans [5])	fractional inhibitory concentration index (FICI) (Candida albicans [6])	also measured
O=C(Cc1ccc(OCCCn2c3c(c4cc(F)ccc42)CCNC3)cc1)NO	2	2 (≈ 5.03 µM)	> 64	0.062	0.035	0.035	–
Cc1ccc2c(c1)c1c(n2CCCOc2ccc(CC(=O)NO)cc2)CNCC1	4	1 (≈ 2.54 µM)	> 64	0.078	0.035	0.035	–
O=C(Cc1ccc(OCCCn2c3c(c4ccc(Cl)cc42)CCNC3)cc1)NO	2	1 (≈ 2.42 µM)	64 (≈ 155 µM)	0.047	0.035	0.035	–
O=C(Cc1ccc(OCCCn2c3c(c4ccc(F)cc42)CCNC3)cc1)NO	2	1 (≈ 2.52 µM)	> 64	0.047	0.035	0.035	–
COc1cccc2c3c(n(CCCOc4ccc(CC(=O)NO)cc4)c12)CNCC3	2	1 (≈ 2.44 µM)	> 64	0.047	0.035	0.035	–
CN1CCc2c(c3ccccc3n2Cc2ccc(C(=O)NO)cc2)C1 [TUBASTATIN A]	–	–	–	–	–	–	MIC80 (Candida albicans [7]): > 64 µg/mL; MIC80 (Candida albicans [8]): 0.5 µg/mL; MIC80 (Candida albicans [9]): > 64 µg/mL; MIC80 (Pichia kudriavzevii [10]): 32 µg/mL; MIC80 (Candida albicans [11]): > 64 µg/mL; MIC80 (Candida albicans [12]): 0.5 µg/mL; MIC80 (Candida albicans [13]): 1 µg/mL; MIC80 (Candida albicans [14]): > 64 µg/mL; MIC80 (Candida albicans [15]): 0.5 µg/mL; MIC80 (Candida albicans [16]): 8 µg/mL; MIC80 (Candida albicans [17]): 2 µg/mL; MIC80 (Pichia kudriavzevii [18]): > 64 µg/mL; MIC80 (Pichia kudriavzevii [19]): 64 µg/mL; MIC80 (Candida albicans [20]): 16 µg/mL; MIC80 (Candida albicans [21]): 4 µg/mL
O=C(Cc1ccc(OCCCn2c3c(c4ccc(Br)cc42)CCNC3)cc1)NO	2	0.5 (≈ 1.09 µM)	> 64	0.039	0.035	0.035	–
O=C(Cc1ccc(OCCCn2c3c(c4c(Br)cccc42)CCNC3)cc1)NO	4	0.25 (≈ 0.545 µM)	> 64	0.066	0.035	0.035	–
Clc1ccc(OCCCn2c3c(c4cc(Cl)ccc42)CCNC3)cc1.O=C(O)C(F)(F)F	–	–	–	–	–	–	MIC80 (Cryptococcus neoformans): 0.25 µg/mL
O=C(Cc1ccc(OCCCn2c3c(c4c(Cl)cccc42)CCNC3)cc1)NO	2	0.5 (≈ 1.21 µM)	> 64	0.039	0.035	0.035	–
O=C(Cc1ccc(OCCCn2c3c(c4cc(Br)ccc42)CCNC3)cc1)NO	2	0.25 (≈ 0.545 µM)	64 (≈ 140 µM)	0.035	0.035	0.035	–
COc1ccc2c(c1)c1c(n2CCCOc2ccc(CC(=O)NO)cc2)CNCC1	8	0.5 (≈ 1.22 µM)	> 64	0.13	0.035	0.035	–
O=C(CCCCCCC(=O)Nc1ccccc1)NO [VORINOSTAT]	–	–	–	–	–	–	MIC80 (Candida albicans [2]; 48 h): 0.25 µg/mL (≈ 0.946 µM); MIC80 (Candida albicans [3]): >64 µg/mL
OC(Cn1cncn1)(Cn1cncn1)c1ccc(F)cc1F [FLUCONAZOLE]	–	–	> 64	–	–	–	MIC80 (Candida albicans [7]): > 64 µg/mL; MIC80 (Candida albicans [9]): > 64 µg/mL; MIC80 (Candida albicans [11]): > 64 µg/mL; Activity (Candida albicans [22]): inactive; Activity (Candida albicans [23]): inactive; Activity (Candida albicans [24]): inactive; MIC80 (Candida albicans [14]): > 64 µg/mL; Activity (Candida albicans [25]): inactive; MIC80 (Pichia kudriavzevii [18]): 64 µg/mL (≈ 209 µM); Activity (Candida albicans [26]): inactive; Activity (Candida albicans [27]): inactive; inhibition (Candida albicans [28]): inactive
O=C(Cc1ccc(OCCCn2c3c(c4ccccc42)CCNC3)cc1)NO	4	0.5 (≈ 1.32 µM)	> 64	0.07	0.035	0.035	–
